# Screens (PubChem)
# Calpain2 inh: inhibitors of pig calpain II | purified calpain II, fluorogenic peptide substrate, 30 min | inhibition, % at 16 µM | 220,000 tested, 0.37% active;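 active = inhibition above about 50%, limit read from the data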
# thrombin 1536: inhibitors of human thrombin; inhibition, % at 5 µM; alpha-thrombin, Boc-VPR-AMC fluorogenic substrate cleavage; 220,000 tested, 0.26% active;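 active = inhibition at or above 40%; inactive = inhibition below 40%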;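 note: 0% = enzyme with no compound and 100% = wells without enzyme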
#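 signal = AMC fluorescence, 355/460 nm | material = human alpha-thrombin enzyme | control set = enzyme without compound as high, wells lacking enzyme as low | times = reaction at room temperature | read-out basis = percent inhibition scaled between no-compound controls and no-enzyme blanks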
# FXIa inh 1536: inhibitors of human coagulation factor XIa. P03951. purified FXIa, Boc-Glu-Ala-Arg-AMC fluorogenic substrate. inhibition, % at 5 µM. 220,000 tested, 0.14% active. AID 798;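 active = inhibition of at least 40%; inactive = inhibition below 40%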;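 note: fluorescence of freed AMC excited at 355 nm; 0% = enzyme without compound and 100% = no enzyme blank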
# FXIIa inh: blocks human coagulation factor XIIa protease activity | AID 800 | P00748 | inhibition, % at 5 µM | purified FXIIa, Boc-QGR-AMC fluorogenic substrate, 2 h | 220,000 tested, 0.3% active; in the data active = inhibition above about 40%;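 note: 0% = enzyme with no compound and 100% = blank without enzyme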
# KLK5 inh: inhibitors of human kallikrein 5; Q9Y337; recombinant hK5, fluorogenic AMC substrate cleavage; inhibition, % at 5 µM; 210,000 tested, 0.59% active; AID 873;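 active = inhibition of 40% or more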;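 note: 0% = enzyme controls without compound and 100% = no-enzyme blanks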
# Target sequence (Q9Y337 67-293 limits assumed): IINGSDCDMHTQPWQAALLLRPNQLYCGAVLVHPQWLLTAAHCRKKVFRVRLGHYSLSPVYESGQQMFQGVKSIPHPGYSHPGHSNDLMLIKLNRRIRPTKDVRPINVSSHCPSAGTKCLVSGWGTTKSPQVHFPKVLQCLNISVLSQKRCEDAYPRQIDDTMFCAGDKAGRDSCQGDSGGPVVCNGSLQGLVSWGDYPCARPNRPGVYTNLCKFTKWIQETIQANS
# Starred values were filed as active, the others as inactive; x = not tested or not shown. Only some compounds are listed: those with a hit (about 1.4% of all), similar ones and a draw of the others.
SMILES,Calpain2 inh,thrombin 1536,FXIa inh 1536,FXIIa inh,KLK5 inh
COc1ccc(OC)c(NC(=O)CSc2ccc3ccccc3c2)c1,21,3,7,18,1
COc1ccccc1CN1CCNC(=O)C1CC(=O)NCc1cn(C)nc1C (centres undefined),-38,-3,-3,9,2
Clc1ccc2nc(-c3ccccn3)c(Nc3ccc4c(c3)OCO4)n2c1,56*,5,4,9,-19
CCOc1ccc(N=C2NN=C(c3cc(C)n(CC4CCCO4)c3C)CS2)cc1 (centres undefined),-40,10,30,36,45*
CCOC(=O)C1=C(CC)Nc2ccccc2N=C1NC(=O)Cn1cnc2ccccc2c1=O,-3,-6,-7,-2,-3
O=C(N/N=C/c1ccccc1C(=O)O)c1ccccc1Br,34,25,62*,25,60*
Cn1nc(C(F)(F)F)c(-c2ccccc2)c1NC(=O)CSCC(=O)O,-3,-3,2,6,-3
O=C(Cc1ccccc1)NNC(=O)c1cccs1,-2,-6,0,11,-14
Cc1ccc(NC2=C(Cl)C(=O)c3ccccc3C2=O)cc1,18,-6,-7,1,6
O=C(NNC(=O)c1ccc(SCC2CCCO2)c([N+](=O)[O-])c1)c1ccc(F)cc1 (centres undefined),26,-18,18,15,0
CCN(CC)S(=O)(=O)c1cccc(NC(=O)/C=C/c2cccc([N+](=O)[O-])c2)c1,23,95*,9,4,67*
O=C(CCCNC(=O)/C(=C/c1ccccc1F)NC(=O)c1ccccc1)OCc1ccccc1,6,-10,4,6,-25
CC(=O)Nc1ccc(S(=O)(=O)NNC(=O)COc2ccc(Cl)cc2Cl)cc1,9,22,44*,21,20
C=C(C)Cn1c(=O)c(NC(=O)c2ccccc2)c2n(c1=S)CCC2,20,25,16,20,41*
N[C@@H](CO)c1nnc([C@H](CCC(=O)O)NC(=O)C2CCNCC2)o1,20,0,1,10,6
CC(=O)C1C(c2ccc(F)cc2)c2c(noc2C)CC1(C)O (centres undefined),-15,-3,-3,-2,6
CC(=O)n1nc(-c2ccccc2)nc1NCc1ccc(N(C)C)cc1,19,61*,-6,-7,-24
O=C(COC(=O)CCC(=O)c1cccs1)Nc1ccccc1[N+](=O)[O-],0,42*,-1,3,6
Nc1nnc(-c2cccc([N+](=O)[O-])c2)o1,7,-9,-18,2,51*
O=C(CCS(=O)(=O)c1cccc2nsnc12)NC1CCCCCC1,17,14,11,8,41*
O=C(CSc1nc(-c2ccc(F)cc2)nc2c1Cc1ccccc1O2)Nc1cccc(C(=O)O)c1,59*,-5,2,6,-8
CCCc1nc(SCC(=O)N2CCCc3ccccc32)c2c(=O)n(C)c(=O)n(C)c2n1,62*,-6,-5,7,0
COc1ccc(C(=O)NCC(=O)OCC(=O)N2N=C(c3ccc(Cl)cc3)CC2c2ccco2)cc1OC (centres undefined),-96,-15,-3,2,2
O=C(CCCCn1c(=O)c2ccccc2n(CC(=O)NC2CCCC2)c1=O)NCc1ccco1,68*,-9,-12,-14,0
CCOC(=O)C1(C)NC(c2ccco2)C2C(=O)N(CC)C(=O)C21 (centres undefined),3,-10,-7,6,-3
SMILES,Calpain2 inh,thrombin 1536,FXIa inh 1536,FXIIa inh,KLK5 inh
CC1=C/C(=N\NC(=S)Nc2cccnc2)CC(C)(C)C1,24,4,40*,22,13
COc1ccc(C(=O)C23CC4CC(C2)CC(C(=O)c2ccc(OC)cc2)(C4)C3)cc1,63*,0,4,13,x
Cc1ccn(CC(=O)O)c(=O)c1,17,-6,28,58*,-2
Clc1ccc(OCc2nc(-c3ccccn3)no2)c(Br)c1,-5,5,8,23,0
CC1(C)C(=O)OC(c2cccn2-c2ccc([N+](=O)[O-])cc2)C2(CCCCC2)C1=O (centres undefined),14,1,22,21,-2
CCC1Cc2c(nc(N)c3c(N)nc(N4CCOCC4)c(C#N)c23)O1 (centres undefined),-472,-4,-1,x,0
Cc1ccccc1-n1nc(C(=O)c2cccs2)cc(-c2nc3ccccc3[nH]2)c1=N,-49,1,-1,0,-77
CCc1cc2c(=O)c(-c3nc(C)cs3)c(CCCC(=O)O)oc2cc1O,-12,2,1,10,4
COC(=O)c1[nH]c(C)c(/C(O)=C2\C(=O)C(=O)N(CCN(C)C)C2c2cc(OC)ccc2OC)c1C (centres undefined),3,4,2,19,-16
Cc1cc2c(C)ccc(C)c2nc1SCC(=O)c1cccs1,51*,7,3,3,9
Cc1cc(C(=O)OCC(=O)N2CC(=O)Nc3ccccc32)c(C)n1-c1ccccc1,10,9,5,10,60*
Oc1ccc(Oc2ccc3c(C(F)(F)F)cc(C(F)(F)F)nc3n2)cc1,3,4,-5,0,132*
